# Dynein cargo inh: blocks dynein driven cargo transport along microtubules; z-score, hits read low; AID 1381; 3617.4 mouse cells, GR-EGFP nuclear translocation imaging; test concentration mostly 20 µM; stimulated with dexamethasone, 1 µM; active compounds read low; 0.47% of 220,000 active;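 active means plate z-score of nuclear minus cytoplasmic receptor signal below a set negative limit, without overly bright fluorescence or cell loss, cut at about -3.5 in these data, passing the limit was not always enough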;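 further: z-score of nuclear minus cytoplasmic ring GR-EGFP intensity difference per well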
#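 Buffer or medium: tetracycline-free induction medium containing charcoal-stripped FBS / Reagent: dexamethasone agonist, 1.0 µM final, for 30 min / Technique: automated 10x imaging of fixed Hoechst-stained cells / Times: induction 48 h, compound 1 h, agonist 30 min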
# S1P4 agonist: activates the human S1P4 receptor; activation, % at 4.98 µM; S1P4-expressing cell line, agonist reporter assay; 0.35% of 220,000 active; AID 1509; in the data active means activation above about 11%;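 further: 0% = DMSO vehicle and 100% = reference agonist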
# Target sequence (O95977 whole entry, looked up): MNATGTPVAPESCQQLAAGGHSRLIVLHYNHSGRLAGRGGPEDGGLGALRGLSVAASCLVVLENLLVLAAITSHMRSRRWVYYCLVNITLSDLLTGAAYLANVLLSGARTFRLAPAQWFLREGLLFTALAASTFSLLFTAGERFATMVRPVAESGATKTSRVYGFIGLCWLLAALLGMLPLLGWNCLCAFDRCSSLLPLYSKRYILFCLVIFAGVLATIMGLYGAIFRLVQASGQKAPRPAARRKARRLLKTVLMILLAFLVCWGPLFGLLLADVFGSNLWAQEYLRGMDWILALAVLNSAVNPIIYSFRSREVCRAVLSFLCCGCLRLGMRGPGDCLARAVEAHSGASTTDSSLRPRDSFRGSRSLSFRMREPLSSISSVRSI
# S1P4 antag: antagonists of human S1P4 receptor | S1P4-expressing cells, antagonist mode, reporter read-out | 0.26% of 220,000 active | inhibition, % at 4.98 µM | O95977; in the data active means inhibition above about 29%;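 further: 0% = wells stimulated with agonist and 100% = vehicle wells without agonist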
# TbHK1 inh: blocks Trypanosoma brucei hexokinase 1 activity | recombinant TbHK1, G6PDH-coupled NADH A340 | 0.11% of 220,000 active | inhibition, % at 10 µM | AID 1430;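 active means inhibition of 50% or more in the single-dose primary screen; inactive means inhibition below 50%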
# zVAD death inh: L929 zVAD cell death inhibition; L929 zVAD necroptosis rescue, ATP luminescence, 24 h; with zVAD 60 µM; viability rescue, % at 10 µM; 0.38% of 220,000 active;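 active means activation, scaled between plate controls, above about 75%, limit read from the data; inactive means activation under that limit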;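 further: 0% = zVAD with DMSO and 100% = DMSO alone without zVAD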
# TNF necrop inh: blocks TNF-alpha induced death of Jurkat FADD-/- cells | 0.068% of 220,000 active | activation (protection from cell death), % at 10 µM | Jurkat FADD-/- TNF necroptosis rescue, ATP luminescence, 24 h; 0 = TNF only, 100 = no-TNF cells;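 active means activation, meaning protection from cell death, of at least 50% relative to plate controls; inactive means activation below 50%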;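 further: necroptosis triggered by 40 ng/mL TNF-alpha added together with compound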
# Starred values were filed as active, the others as inactive. The list is not random: actives were taken first. Their share in the collection is about 1.5%.
SMILES,Dynein cargo inh,S1P4 agonist,S1P4 antag,TbHK1 inh,zVAD death inh,TNF necrop inh
Cc1cc(O)ccc1N=Cc1c(C(F)(F)F)[nH][nH]c1=O,-0.578,1.2,-0.5,3.1,0.5,-5.7
O=c1/c(=C/c2ccc(O)c([N+](=O)[O-])c2)sc2nc3ccccc3n12,2.14,-1.7,-27.8,78.1*,-0.4,2.7
COc1ccc(CCNC(=O)Cn2nnc(-c3cccc(OC)c3OC)n2)cc1OC,2.28,0.2,-14.8,-1.0,0.4,-1.7
CCCn1c(SCC(=O)Nc2ccc(Cl)cc2)n[nH]c1=O,-1.12,0.8,-20.3,-3.8,1.7,2.3
Cc1cc(/C=c2/sc3nc4ccccc4n3c2=O)c(C)n1-c1ccccn1,-0.897,24.7*,-14.4,-24.7,-1.1,-0.6
O=C(CCC(=O)c1ccc(Br)cc1)Nc1cccc(C(F)(F)F)c1,-0.412,-0.2,-10.8,21.0,90.9*,-1.9
Cc1nn(C)cc1/C=N/NC(=O)Cn1cncn1,0.597,-3.2,10.3,-0.8,0.4,0.7
O=c1[nH]cnc2c1ncn2[C@@H]1O[C@H](CO)[C@@H](O)[C@H]1O,0.438,23.9*,-12.1,4.4,2.8,0.5
Clc1cccc(/C(Cc2nc3ccccc3[nH]2)=N\Nc2ccccc2)c1,-0.693,-2.7,6.1,-2.3,0.0,0.5
O=C(O)Cc1sc(N/N=C\c2ccncc2)nc1-c1ccccc1,2.43,-1.2,16.6,-24.0,-0.8,-1.3
CCOc1ccc(C2=CS/C(=C(\C#N)c3nnc4n3CCCCC4)N2CC)cc1,3.94,15.1*,-5.3,-36.0,0.0,-9.2
Cc1ccc(C(=O)C(C(=O)/C=C/c2ccccc2)=C2SCCCS2)cc1,-4.5*,1.4,1.3,-6.2,1.4,-6.2
N#CC1=C(SCC(=O)Nc2nccs2)NC(=O)CC1c1ccccc1 (configuration not stated),2.33,-2.9,-2.3,-18.1,81.6*,74.9*
O=C(O)c1ccccc1CSc1nnc2c(n1)[nH]c1ccccc12,-0.441,1.6,-10.1,-10.5,0.5,2.0
O=C(/C=C/c1ccc(N2CCC(c3ccccc3)=N2)cc1)c1ccccc1,-5.73*,-0.2,2.4,-5.1,1.3,-0.1
O=C(Nc1ccccc1)Nc1cc(Cl)cc(Cl)c1,1.54,-2.6,26.0,-11.0,0.9,-1.3
Cc1ccc(S(=O)(=O)N[C@H](C(=O)Oc2ccc3c(C(F)(F)F)cc(=O)oc3c2)c2ccccc2)cc1,-1.42,0.5,41.3*,-9.1,0.8,-1.5
COc1cccc2c1C(=O)c1c(O)c3c(c(O)c1C2=O)C[C@@](O)(C(C)=O)C[C@@H]3O[C@H]1C[C@H](N)[C@H](O)[C@H](C)O1,2.08,-2.8,101.4*,-9.6,65.4,-29.1
Cc1ccc(NC(=O)CSc2nsc(SCC(=O)Nc3ccc(C)cc3C)c2C#N)c(C)c1,-0.643,0.2,1.1,16.6,0.2,0.3
Cc1cc2ccccn2c1C(=O)c1ccc([N+](=O)[O-])o1,0.274,-2.3,26.9,-6.1,12.9,-2.3
N#Cc1cc2c(nc1Cl)CCC2,1.45,0.4,5.3,-5.3,-0.3,1.2
Cc1ccc(C)c(S(=O)(=O)ON2C(=O)c3ccccc3C2=O)c1,-3.56*,1.7,-1.5,-3.8,0.1,1.2
COC(=O)c1c(N2C(=O)[C@H]3[C@@H](C2=O)[C@]2(C(=O)Nc4ccc(C)cc42)N2CCC[C@@H]32)sc(C)c1C,0.11,-0.2,10.6,-1.7,0.4,0.5
COc1ccc2nc(NC(=O)CSc3nnnn3C)sc2c1,0.612,0.5,-1.0,0.2,52.9,1.2
Cc1cc(-c2ccccc2)nc(SCC(=O)N2CCCC2)n1,0.349,1.6,16.4,-4.7,5.2,-0.2
O=[N+]([O-])c1ccc(/C=N/N=C/c2ccc([N+](=O)[O-])o2)o1,-3.59*,-0.9,-14.0,-6.3,-1.3,7.9
CC(Sc1nnc(NCc2ccccc2)s1)C(=O)Nc1ccc2c(c1)C(=O)c1ccccc1C2=O (configuration not stated),0.359,0.0,-2.5,-9.0,4.1,80.3*

# Screens (PubChem)
